Experimental data from ChEMBL document CHEMBL1145920 (J Med Chem, 2003).
In brackets after ≈: the same amount, converted by molar mass. Blank lines part the entries; values can stand above or below the compound they belong to.

What was measured:
[1] = target: T1, Vascular endothelial growth factor receptor 2 (Homo sapiens, UniProt P35968); experiment: Inhibition of Vascular endothelial growth factor receptor 2 autophosphorylation by VEGF in human umbilical vein endothelial cells (HUVECs) at 10 nM; format: cell-based; conditions: HUVEC
In short: (§1)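 Subconfluent HUVECs serum-starved 1 h at 37 °C in EBM-2 with 0.05% BSA, with drug or DMSO present, then stimulated with 10 ng/mL human VEGF for 5 min. Lysates protein-normalized, anti-VEGF-R2 immunoprecipitated, run on SDS-PAGE, antiphosphotyrosine immunoblot, ECL.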

[2] = target: T1, Vascular endothelial growth factor receptor 2; experiment: Inhibition of Vascular endothelial growth factor receptor 2 autophosphorylation by VEGF in human umbilical vein endothelial cells (HUVECs) at 100 nM; format: cell-based; conditions: HUVEC; in short: as §1
[3] = Plasma level in rats at 30 mg/kg; format: ADME, organism-based; design: dose 30 mg/kg; conditions: rat
In short: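 Fasted adult male Sprague–Dawley rats (n = 3) given a single oral gavage dose at 2 mL/kg in 3:1 gelucire/PG vehicle. Plasma prepared by acetonitrile protein precipitation and analyzed by HPLC–tandem MS.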

[4] = Solubility was determined; format: physicochemical
[5] = target: Cyclin-dependent kinase 1/cyclin B (Homo sapiens, UniProt P06493); experiment: Inhibition of Cyclin-dependent kinase 1-cyclin B; format: protein-complex assay
In short: (§2)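 Enzymes were baculovirus-expressed recombinant human cytoplasmic domains: CDK1/cyclinB and CHK1.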

[6] = target: Fibroblast growth factor receptor 1 (Homo sapiens, UniProt P11362); experiment: Inhibition of Fibroblast growth factor receptor 1
[7] = tested on: Mus musculus; experiment: Inhibition of murine SVR angiosarcoma in mice administered b.i.d. for 10 days; format: functional; conditions: oral, 240 h, read-out: MED
In short: (§3)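 Female athymic nu/nu mice, 6–8 weeks old; 1×10^6 SVR murine angiosarcoma cells implanted sc in right flank with Matrigel (1:1 v/v). At tumor volumes of 80–180 mm³, randomized (usually 8–10/group) and dosed orally b.i.d. (T = 0, 8 h), 0.35–23.8 mg/kg at 100 μL/dose; vehicles PG:Tween 80 (1:1) or 1% HOAc. Caliper tumor volumes every 3–4 days; Mann–Whitney test.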

[8] = tested on: Mus musculus; experiment: In vivo antitumor activity against SVR tumor growth in nude mice by oral administration of 10 mg/kg b.i.d. for 10 days; format: functional; conditions: 240 h; in short: as §3
[9] = tested on: Mus musculus; experiment: Antitumor activity against SVR tumor growth in mice by administration of 20 mg/kg b.i.d.; format: functional; conditions: oral; in short: as §3
[10] = target: Mitogen-activated protein kinase 14 (Homo sapiens, UniProt Q16539); experiment: Inhibition of Mitogen-activated protein kinase p38 alpha
In short: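 Enzyme was activated recombinant human GST-p38α.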

[11] = target: Protein kinase C, PKC; classical (Rattus norvegicus, UniProt P05696+P68403+P63319); experiment: Inhibition of rat brain Protein kinase C
In short: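 Enzyme was purified rat brain PKC, a mixture of the Ca2+-dependent α, β and γ isozymes.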

[12] = target: Serine/threonine-protein kinase Chk2 (Homo sapiens, UniProt O96017); experiment: Inhibition of Serine/threonine-protein kinase Chk2 (CDS1 receptor)
[13] = target: T2, Serine/threonine-protein kinase Chk1 (Homo sapiens, UniProt O14757); experiment: Inhibition of Serine/threonine-protein kinase Chk1; in short: as §2
T2 sequence (O14757 whole entry): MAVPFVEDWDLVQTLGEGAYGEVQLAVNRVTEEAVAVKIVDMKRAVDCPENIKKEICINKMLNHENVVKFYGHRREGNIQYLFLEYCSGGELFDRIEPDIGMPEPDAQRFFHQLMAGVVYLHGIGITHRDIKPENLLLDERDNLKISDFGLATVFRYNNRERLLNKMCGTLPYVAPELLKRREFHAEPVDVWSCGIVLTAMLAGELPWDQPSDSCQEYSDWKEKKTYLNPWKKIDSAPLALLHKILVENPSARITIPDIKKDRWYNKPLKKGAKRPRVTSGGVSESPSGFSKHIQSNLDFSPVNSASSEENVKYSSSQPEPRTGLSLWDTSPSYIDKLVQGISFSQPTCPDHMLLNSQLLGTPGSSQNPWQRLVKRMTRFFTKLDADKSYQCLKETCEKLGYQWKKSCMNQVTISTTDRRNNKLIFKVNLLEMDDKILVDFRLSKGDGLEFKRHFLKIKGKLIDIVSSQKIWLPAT

[14] = target: Vascular endothelial growth factor receptor 3 (Homo sapiens, UniProt P35916); experiment: Inhibition of Vascular endothelial growth factor receptor 3
In short: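 Recombinant human VEGF-R3 cytoplasmic domain was expressed in baculovirus-infected insect cells and assayed by ELISA as for VEGF-R2, with PLC-γ/GST fusion substrate. […] Read-out was Eu-antiphosphotyrosine time-resolved fluorescence.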

[15] = target: Vascular endothelial growth factor receptor 1 (Homo sapiens, UniProt P17948); experiment: Inhibition of Vascular endothelial growth factor receptor 1
In short: (§4)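 Baculovirus-expressed human kinase cytoplasmic domains; ELISA-type assay with time-resolved fluorescence readout (Eu-N1 antiphosphotyrosine antibody). […] For VEGF-R2, PLC-γ/GST fusion substrate and 15 min at 37 °C.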

[16] = target: Angiopoietin-1 receptor (Homo sapiens, UniProt Q02763); experiment: Inhibition of Tyrosine protein kinase receptor TIE-2; in short: as §4
[17] = target: T3, Receptor-type tyrosine-protein kinase FLT3 (Homo sapiens, UniProt P36888); experiment: Inhibition of Tyrosine-protein kinase receptor FLT3 (fms-related tyrosine kinase 3) receptor
T3 sequence (P36888 whole entry): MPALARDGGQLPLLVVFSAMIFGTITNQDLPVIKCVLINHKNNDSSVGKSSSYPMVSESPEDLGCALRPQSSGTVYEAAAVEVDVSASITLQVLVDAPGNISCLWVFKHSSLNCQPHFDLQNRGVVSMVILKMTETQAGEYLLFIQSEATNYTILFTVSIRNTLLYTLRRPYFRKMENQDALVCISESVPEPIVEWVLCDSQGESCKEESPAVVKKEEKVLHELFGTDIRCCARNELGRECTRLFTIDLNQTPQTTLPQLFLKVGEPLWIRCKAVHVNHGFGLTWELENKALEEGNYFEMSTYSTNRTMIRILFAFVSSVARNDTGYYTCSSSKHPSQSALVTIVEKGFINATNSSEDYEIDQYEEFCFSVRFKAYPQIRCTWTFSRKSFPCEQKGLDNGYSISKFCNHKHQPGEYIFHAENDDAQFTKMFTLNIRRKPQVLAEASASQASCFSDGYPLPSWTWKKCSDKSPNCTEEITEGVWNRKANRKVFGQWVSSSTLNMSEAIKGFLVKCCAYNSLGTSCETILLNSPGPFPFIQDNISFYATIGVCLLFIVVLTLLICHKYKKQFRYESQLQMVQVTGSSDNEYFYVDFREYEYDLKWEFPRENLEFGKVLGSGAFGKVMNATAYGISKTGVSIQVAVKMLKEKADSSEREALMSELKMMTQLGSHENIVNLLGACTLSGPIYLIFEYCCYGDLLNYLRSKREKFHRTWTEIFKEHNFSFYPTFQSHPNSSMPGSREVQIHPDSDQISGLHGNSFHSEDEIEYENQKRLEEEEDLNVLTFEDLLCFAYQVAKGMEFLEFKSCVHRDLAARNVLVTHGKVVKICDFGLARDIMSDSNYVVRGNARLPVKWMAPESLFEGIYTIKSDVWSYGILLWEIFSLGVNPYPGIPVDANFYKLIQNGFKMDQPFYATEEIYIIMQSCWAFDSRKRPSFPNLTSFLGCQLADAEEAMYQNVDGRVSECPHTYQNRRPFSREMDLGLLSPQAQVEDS
In short: (§5)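 Recombinant human cytoplasmic kinase domains (TrkA, Flt-3) expressed in baculovirus-infected insect cells. […] Eu-N1 antiphosphotyrosine detection by time-resolved fluorescence.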

[18] = target: Mitogen-activated protein kinase 8 (Homo sapiens, UniProt P45983); experiment: Inhibition of c-Jun N-terminal kinase 1-beta 1
[19] = target: High affinity nerve growth factor receptor (Homo sapiens, UniProt P04629); experiment: Inhibition of TrkA receptor; in short: as §5
[20] = target: T1, Vascular endothelial growth factor receptor 2; experiment: Inhibition of human Vascular endothelial growth factor receptor 2
In short: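 Baculovirus-expressed recombinant human VEGF-R2 cytoplasmic domain was assayed by ELISA with a GST–phospholipase C-γ fusion substrate. […] Eu-N1 antiphosphotyrosine was added for 1 h at 37 °C and read by time-resolved fluorescence. IC50 came from nonlinear sigmoidal fits, averaging at least 3 determinations.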

[21] = target: Mast/stem cell growth factor receptor Kit (Homo sapiens, UniProt P10721); experiment: Inhibition of Proto-oncogene tyrosine-protein kinase Kit
[22] = target: T1, Vascular endothelial growth factor receptor 2; conditions: HUVEC, 100 nM
[23] = target: T1, Vascular endothelial growth factor receptor 2; conditions: HUVEC, 10 nM
[24] = target: T4, Vascular endothelial growth factor receptor (Homo sapiens) (UniProt P17948+P35916+P35968); conditions: HUVEC, 100 nM
[25] = target: T4, Vascular endothelial growth factor receptor (Homo sapiens); conditions: HUVEC, 40 nM
[26] = target: T4, Vascular endothelial growth factor receptor (Homo sapiens); conditions: Capillary, HUVEC, 400 nM
[27] = target: T1, Vascular endothelial growth factor receptor 2; experiment: In vitro inhibitory concentration against human vascular endothelial growth factor receptor 2; in short: as §4
[28] = target: T1, Vascular endothelial growth factor receptor 2; experiment: Inhibition of Vascular endothelial growth factor receptor 2 autophosphorylation by VEGF in human umbilical vein endothelial cells (HUVECs) at 50 nM; format: cell-based; conditions: HUVEC; in short: as §1
[29] = tested on: Mus musculus; experiment: Antitumor activity against SVR tumor growth in mice by administration of 23.8 mg/kg b.i.d.; format: functional; conditions: oral; in short: as §3
[30] = target: T1, Vascular endothelial growth factor receptor 2; experiment: Inhibition of Vascular endothelial growth factor receptor 2 autophosphorylation by VEGF in human umbilical vein endothelial cells (HUVECs) at 200 nM; format: cell-based; conditions: HUVEC; in short: as §1

T4 sequence (P17948 whole entry, looked up): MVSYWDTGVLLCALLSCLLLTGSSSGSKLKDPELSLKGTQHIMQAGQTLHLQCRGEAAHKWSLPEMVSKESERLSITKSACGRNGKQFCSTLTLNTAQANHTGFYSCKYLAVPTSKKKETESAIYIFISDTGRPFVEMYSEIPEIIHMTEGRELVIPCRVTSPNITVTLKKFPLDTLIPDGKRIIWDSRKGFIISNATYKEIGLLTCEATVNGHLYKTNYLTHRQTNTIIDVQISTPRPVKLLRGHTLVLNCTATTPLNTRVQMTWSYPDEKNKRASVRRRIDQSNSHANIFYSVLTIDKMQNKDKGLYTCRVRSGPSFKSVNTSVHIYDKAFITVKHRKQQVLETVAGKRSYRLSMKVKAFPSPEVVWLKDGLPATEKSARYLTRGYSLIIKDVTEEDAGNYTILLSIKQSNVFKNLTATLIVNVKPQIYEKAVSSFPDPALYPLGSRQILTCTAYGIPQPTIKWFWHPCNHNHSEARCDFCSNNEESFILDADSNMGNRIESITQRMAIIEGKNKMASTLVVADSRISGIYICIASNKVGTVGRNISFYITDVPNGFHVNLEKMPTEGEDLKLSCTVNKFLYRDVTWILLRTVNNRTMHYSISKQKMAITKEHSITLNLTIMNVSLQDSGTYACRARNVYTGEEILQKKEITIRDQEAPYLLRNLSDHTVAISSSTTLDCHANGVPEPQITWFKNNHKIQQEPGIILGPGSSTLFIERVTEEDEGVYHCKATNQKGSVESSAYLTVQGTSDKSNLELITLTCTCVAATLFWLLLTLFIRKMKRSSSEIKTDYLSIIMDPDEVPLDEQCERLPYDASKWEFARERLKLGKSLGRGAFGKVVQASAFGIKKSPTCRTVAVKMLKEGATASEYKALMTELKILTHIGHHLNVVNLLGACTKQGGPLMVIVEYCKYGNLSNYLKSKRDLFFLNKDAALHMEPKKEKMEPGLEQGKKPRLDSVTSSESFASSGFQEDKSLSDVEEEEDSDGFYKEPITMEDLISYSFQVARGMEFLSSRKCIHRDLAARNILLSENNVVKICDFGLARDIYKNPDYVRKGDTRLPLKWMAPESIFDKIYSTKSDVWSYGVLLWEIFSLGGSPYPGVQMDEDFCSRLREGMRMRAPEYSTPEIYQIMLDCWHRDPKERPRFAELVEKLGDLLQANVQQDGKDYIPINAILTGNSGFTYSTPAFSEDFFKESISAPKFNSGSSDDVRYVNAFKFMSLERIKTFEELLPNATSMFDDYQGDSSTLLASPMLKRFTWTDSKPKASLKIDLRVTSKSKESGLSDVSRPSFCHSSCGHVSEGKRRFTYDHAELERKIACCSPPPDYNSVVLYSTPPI
T4 sequence (P35916 whole entry, looked up): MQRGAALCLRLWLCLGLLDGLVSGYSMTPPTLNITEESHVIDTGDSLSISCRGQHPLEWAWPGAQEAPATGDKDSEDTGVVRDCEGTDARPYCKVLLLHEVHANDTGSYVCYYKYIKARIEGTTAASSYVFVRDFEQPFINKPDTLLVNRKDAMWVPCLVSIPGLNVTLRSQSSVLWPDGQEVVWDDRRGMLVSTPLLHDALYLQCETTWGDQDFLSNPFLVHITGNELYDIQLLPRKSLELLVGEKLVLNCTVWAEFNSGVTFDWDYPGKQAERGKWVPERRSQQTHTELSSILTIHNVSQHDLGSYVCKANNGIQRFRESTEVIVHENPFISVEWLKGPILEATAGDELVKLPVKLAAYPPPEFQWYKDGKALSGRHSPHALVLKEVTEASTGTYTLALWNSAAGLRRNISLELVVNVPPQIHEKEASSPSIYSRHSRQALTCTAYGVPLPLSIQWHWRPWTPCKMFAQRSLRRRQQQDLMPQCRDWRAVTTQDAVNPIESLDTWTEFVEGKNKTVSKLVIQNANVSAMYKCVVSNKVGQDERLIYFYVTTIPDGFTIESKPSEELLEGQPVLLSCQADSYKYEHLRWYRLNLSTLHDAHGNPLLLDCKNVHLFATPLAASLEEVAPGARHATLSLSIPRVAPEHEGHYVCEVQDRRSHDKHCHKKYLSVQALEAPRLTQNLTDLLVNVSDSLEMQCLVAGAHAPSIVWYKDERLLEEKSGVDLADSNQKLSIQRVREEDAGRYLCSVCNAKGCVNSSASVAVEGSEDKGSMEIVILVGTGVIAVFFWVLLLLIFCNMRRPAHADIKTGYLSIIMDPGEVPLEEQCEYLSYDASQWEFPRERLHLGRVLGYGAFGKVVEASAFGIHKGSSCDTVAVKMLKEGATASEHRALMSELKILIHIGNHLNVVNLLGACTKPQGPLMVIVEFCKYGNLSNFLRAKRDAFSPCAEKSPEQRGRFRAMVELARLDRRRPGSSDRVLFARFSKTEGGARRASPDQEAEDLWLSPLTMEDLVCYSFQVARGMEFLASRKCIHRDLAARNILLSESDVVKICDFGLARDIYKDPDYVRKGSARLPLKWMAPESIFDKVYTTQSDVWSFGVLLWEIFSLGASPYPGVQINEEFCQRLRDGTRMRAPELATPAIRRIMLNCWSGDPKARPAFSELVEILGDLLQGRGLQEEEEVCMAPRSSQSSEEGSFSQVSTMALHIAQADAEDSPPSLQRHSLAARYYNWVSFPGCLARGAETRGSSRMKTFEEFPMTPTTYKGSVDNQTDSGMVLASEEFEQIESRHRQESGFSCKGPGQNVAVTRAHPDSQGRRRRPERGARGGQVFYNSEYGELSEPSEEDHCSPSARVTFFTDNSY
T4 sequence (P35968 whole entry, looked up): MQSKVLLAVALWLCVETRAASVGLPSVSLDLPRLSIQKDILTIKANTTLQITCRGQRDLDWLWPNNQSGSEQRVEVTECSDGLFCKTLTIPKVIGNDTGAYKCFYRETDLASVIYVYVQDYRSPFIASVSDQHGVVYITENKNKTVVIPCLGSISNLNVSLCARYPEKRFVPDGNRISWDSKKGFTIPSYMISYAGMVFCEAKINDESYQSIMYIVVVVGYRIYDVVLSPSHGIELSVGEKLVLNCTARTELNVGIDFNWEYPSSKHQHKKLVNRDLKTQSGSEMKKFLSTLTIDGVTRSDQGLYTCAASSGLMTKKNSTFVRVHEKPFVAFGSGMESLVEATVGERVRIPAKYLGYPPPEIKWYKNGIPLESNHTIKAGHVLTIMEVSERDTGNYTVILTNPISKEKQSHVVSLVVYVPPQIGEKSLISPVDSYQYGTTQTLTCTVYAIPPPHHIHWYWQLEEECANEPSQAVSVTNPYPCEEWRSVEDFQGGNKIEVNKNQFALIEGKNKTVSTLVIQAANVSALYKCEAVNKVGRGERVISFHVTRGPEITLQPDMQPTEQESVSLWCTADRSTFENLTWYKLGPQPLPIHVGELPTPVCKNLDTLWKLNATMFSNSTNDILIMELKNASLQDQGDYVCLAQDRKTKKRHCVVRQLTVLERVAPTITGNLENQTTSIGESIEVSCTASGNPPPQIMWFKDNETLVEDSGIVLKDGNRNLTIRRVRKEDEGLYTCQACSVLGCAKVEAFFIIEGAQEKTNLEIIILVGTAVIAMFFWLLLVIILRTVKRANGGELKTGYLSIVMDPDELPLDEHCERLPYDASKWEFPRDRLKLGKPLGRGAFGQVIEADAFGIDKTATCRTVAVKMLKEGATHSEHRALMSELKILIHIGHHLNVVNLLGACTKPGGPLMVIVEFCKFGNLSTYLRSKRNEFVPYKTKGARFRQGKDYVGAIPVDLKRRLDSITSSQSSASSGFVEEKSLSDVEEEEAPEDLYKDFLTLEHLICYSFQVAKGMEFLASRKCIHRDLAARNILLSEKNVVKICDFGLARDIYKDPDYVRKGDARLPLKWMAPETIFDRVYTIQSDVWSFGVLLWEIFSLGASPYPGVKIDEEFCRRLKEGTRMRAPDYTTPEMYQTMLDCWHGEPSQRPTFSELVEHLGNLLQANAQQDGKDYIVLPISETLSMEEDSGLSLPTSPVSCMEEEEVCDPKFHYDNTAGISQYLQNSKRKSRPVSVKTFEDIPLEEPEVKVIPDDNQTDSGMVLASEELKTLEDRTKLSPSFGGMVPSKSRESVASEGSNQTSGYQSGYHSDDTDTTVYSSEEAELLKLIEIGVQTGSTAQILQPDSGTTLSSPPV
T1 sequence (P35968 whole entry): as the sequence (P35968 whole entry, looked up) above
Mitogen-activated protein kinase 8, sequence (P45983 whole entry): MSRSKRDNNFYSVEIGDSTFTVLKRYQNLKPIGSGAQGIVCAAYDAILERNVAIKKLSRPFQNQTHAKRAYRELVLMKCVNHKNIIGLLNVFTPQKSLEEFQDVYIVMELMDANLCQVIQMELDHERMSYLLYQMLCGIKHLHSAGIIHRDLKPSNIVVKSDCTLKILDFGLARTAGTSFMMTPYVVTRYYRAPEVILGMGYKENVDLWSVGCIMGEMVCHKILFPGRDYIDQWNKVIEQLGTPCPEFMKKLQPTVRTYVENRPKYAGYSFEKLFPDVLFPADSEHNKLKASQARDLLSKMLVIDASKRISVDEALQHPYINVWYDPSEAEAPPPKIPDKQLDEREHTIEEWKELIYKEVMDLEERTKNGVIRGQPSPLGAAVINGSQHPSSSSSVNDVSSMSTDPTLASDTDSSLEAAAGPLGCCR
Vascular endothelial growth factor receptor 1, sequence (P17948 whole entry, the tested form may be a part): as the sequence (P17948 whole entry, looked up) above
Mitogen-activated protein kinase 14, sequence (Q16539 whole entry): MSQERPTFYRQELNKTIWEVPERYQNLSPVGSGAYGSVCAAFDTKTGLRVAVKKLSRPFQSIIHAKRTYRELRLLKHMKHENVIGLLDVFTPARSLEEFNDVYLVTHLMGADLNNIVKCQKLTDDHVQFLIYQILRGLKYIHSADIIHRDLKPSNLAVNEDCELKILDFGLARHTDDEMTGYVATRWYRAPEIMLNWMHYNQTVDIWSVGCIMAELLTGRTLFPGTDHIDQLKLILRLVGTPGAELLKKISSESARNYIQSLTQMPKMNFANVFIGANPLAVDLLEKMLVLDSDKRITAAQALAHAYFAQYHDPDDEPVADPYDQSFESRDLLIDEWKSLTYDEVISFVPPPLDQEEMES
Vascular endothelial growth factor receptor 3, sequence (P35916 whole entry, the tested form may be a part): as the sequence (P35916 whole entry, looked up) above

inhibition [1]: 75%
inhibition [2]: 100%
Compound: CCOCc1ccc2c(c1)c1c3c(c4c(c1n2CCCO)Cc1ccccc1-4)C(=O)NC3

Cmax [3]: 100 ng/mL
solubility [4]: 10 µg/mL (≈ 22.7 µM)
IC50 [5]: > 10000 nM
IC50 [6]: 162 nM
IC50 [10]: > 10000 nM
IC50 [11]: > 10000 nM
IC50 [12]: > 3000 nM
IC50 [13]: > 3000 nM
IC50 [14]: 4 nM
IC50 [15]: 16 nM
IC50 [16]: > 10000 nM
IC50 [17]: 1.6 nM
IC50 [18]: 448 nM
IC50 [19]: > 3000 nM
IC50 [20]: 8 nM
IC50 [21]: 57 nM
inhibition [22]: 100%
inhibition [23]: 75%
inhibition [24]: 75%
inhibition [25]: 21%
inhibition [26]: 89%
Compound: CC(C)OCc1ccc2c(c1)c1c3c(c4c(c1n2CCCO)Cc1ccccc1-4)C(=O)NC3 [CEP-5214]
minimal effective dose [7]: 3 mg/kg
inhibition in vivo at 10 mg/kg [8]: 57%
inhibition in vivo at 20 mg/kg [9]: 70%

IC50 [27]: 105 nM
Compound: O=Cc1ccc2c(c1)c1c3c(c4c(c1n2CCCO)Cc1ccccc1-4)C(=O)NC3

inhibition [28]: 100%
Compound: CC[C@@H](C)OCc1ccc2c(c1)c1c3c(c4c(c1n2CCCO)Cc1ccccc1-4)C(=O)NC3

IC50 [27]: 104 nM
Compound: O=C1NCc2c1c1c(c3c2c2cc(Br)ccc2n3CCCO)Cc2ccccc2-1

IC50 [27]: 414 nM
Compound: O=C1NCc2c3c(c4[nH]c5ccccc5c4c21)Cc1ccccc1-3

Compound: CC(C)OCc1ccc2c(c1)c1c3c(c4c(c1n2CCCOC(=O)CN(C)C)Cc1ccccc1-4)C(=O)NC3 [CEP-7055]
inhibition in vivo at 23.8 mg/kg [29]: 70%

inhibition [30]: 100%
Compound: CCSCc1ccc2c(c1)c1c3c(c4c(c1n2CCCO)Cc1ccccc1-4)C(=O)NC3

inhibition [1]: 100%
inhibition [28]: 100%
Compound: CC(C)(C)OCc1ccc2c(c1)c1c3c(c4c(c1n2CCCO)Cc1ccccc1-4)C(=O)NC3

inhibition [30]: 100%
Compound: CC(C)SCc1ccc2c(c1)c1c3c(c4c(c1n2CCCO)Cc1ccccc1-4)C(=O)NC3

IC50 [27]: 35 nM
Compound: CCC(CC)OCc1ccc2c(c1)c1c3c(c4c(c1n2CCCO)Cc1ccccc1-4)C(=O)NC3

IC50 [27]: 276 nM
Compound: CC(C)CCOCc1ccc2c(c1)c1c3c(c4c(c1n2CCCO)Cc1ccccc1-4)C(=O)NC3

inhibition [28]: 100%
Compound: CC[C@H](C)OCc1ccc2c(c1)c1c3c(c4c(c1n2CCCO)Cc1ccccc1-4)C(=O)NC3

IC50 [27]: 309 nM
Compound: CC(C)[S+]([O-])Cc1ccc2c(c1)c1c3c(c4c(c1n2CCCO)Cc1ccccc1-4)C(=O)NC3 (configuration not stated)

IC50 [27]: 55 nM
Compound: CC(C)OCc1ccc2[nH]c3c4c(c5c(c3c2c1)CNC5=O)-c1ccccc1C4

inhibition [1]: 25%
inhibition [2]: 100%
Compound: COC(C)c1ccc2c(c1)c1c3c(c4c(c1n2CCCO)Cc1ccccc1-4)C(=O)NC3 (configuration not stated)

IC50 [27]: 163 nM
Compound: Cc1ccc2c(c1)c1c3c(c4c(c1n2CCCO)Cc1ccccc1-4)C(=O)NC3

inhibition [30]: 100%
Compound: CCCCOCc1ccc2c(c1)c1c3c(c4c(c1n2CCCO)Cc1ccccc1-4)C(=O)NC3

inhibition [30]: 100%
Compound: CCCOCc1ccc2c(c1)c1c3c(c4c(c1n2CCCO)Cc1ccccc1-4)C(=O)NC3

IC50 [27]: 110 nM
Compound: O=C1NCc2c1c1c(c3[nH]c4ccccc4c23)Cc2ccccc2-1

IC50 [27]: 187 nM
Compound: CC(=O)c1ccc2c(c1)c1c3c(c4c(c1n2CCCO)Cc1ccccc1-4)C(=O)NC3
